The list is not random: actives were taken first. Their share in the collection is about 4.1%.
RGS4 block – RGS4 inhibitors, primary screen, cell-based, HEK293 M3R inducible RGS4, calcium flux | Regulator of G-protein signaling 4 (Homo sapiens), P49798 | B-score at 10 µM | hit rate 0.45% among 310,000 | Fluo-4 calcium flux; stronger effect = higher value; triggered by carbachol at its EC20;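 active = B-score, a plate-corrected calcium signal, over three deviations above library mean, with baseline fluorescence within five deviations of library mean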;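 note: RGS4 expression induced by doxycycline in cells with stable M3 receptor; B-score is computed from the integrated fluorescence ratio over baseline after carbachol; higher B-score means a larger calcium signal and so more RGS4 inhibition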
Target sequence (P49798 whole entry, looked up): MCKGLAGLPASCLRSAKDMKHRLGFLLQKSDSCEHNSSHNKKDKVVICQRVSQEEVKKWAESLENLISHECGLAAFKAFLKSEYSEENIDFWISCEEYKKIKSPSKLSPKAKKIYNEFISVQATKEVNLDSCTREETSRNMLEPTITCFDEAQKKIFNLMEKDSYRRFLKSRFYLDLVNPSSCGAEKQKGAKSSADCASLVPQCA
Kir21 inh – inhibitors of mouse Kir2.1 inward-rectifier potassium channel | HEK293-Kir2.1, FluxOR thallium flux fluorescence; stronger effect = lower value | Inward rectifier potassium channel 2 (Mus musculus), P35561 | B-score at 10 µM | hit rate 0.85% among 310,000;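 active = fluorescence ratio B-score at or below minus 3 SD of library scores, with starting-brightness B-score within 2 SD, cut at about -4.2 in these data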;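 note: channel flux triggered by added potassium and thallium sulfate stimulus; B-score of peak minus minimum fluorescence over baseline after thallium stimulus; more negative B-score means stronger Kir2.1 block with less thallium influx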
Target sequence (P35561 whole entry, looked up): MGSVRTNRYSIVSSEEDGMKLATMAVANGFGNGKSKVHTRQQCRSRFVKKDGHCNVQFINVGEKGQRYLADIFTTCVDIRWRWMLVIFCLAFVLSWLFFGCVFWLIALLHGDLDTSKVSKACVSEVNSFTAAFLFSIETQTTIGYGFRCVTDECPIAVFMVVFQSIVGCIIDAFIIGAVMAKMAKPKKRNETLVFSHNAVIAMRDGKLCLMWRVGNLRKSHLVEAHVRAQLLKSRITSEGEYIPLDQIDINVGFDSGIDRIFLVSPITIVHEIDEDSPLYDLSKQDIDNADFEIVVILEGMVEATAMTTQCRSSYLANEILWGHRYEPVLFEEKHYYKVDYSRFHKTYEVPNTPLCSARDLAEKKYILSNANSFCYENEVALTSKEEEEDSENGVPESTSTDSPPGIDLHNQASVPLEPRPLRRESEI
RGS4 act – RGS4 potentiators or activators, primary screen, cell-based, HEK293 M3R inducible RGS4, calcium flux. carbachol calcium flux Fluo4; stronger effect = lower value. B-score at 10 µM. hit rate 0.92% among 310,000. AID 463111, 2010;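 active = B-score of the integrated calcium signal more than 4 SD below the library mean, with starting fluorescence not abnormally high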;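 note: negative B-score means reduced calcium response which marks RGS4 activation or potentiation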
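Material: Inducible-RGS4 HEK293 cells carrying M3 receptor; also added: carbachol at ECmax as muscarinic agonist stimulus; incubation: compound preincubation 20 min at room temperature before agonist; signal: Fluo4-AM (2 µM) calcium-flux fluorescence, kinetic read; measure: integrated calcium ratio converted to B score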
MrgX1 agonist – agonists of human MrgX1 receptor, primary screen, HEK293 cells, Fluo-4 calcium flux | hit rate 0.44% among 310,000 | B-score at 10 µM | Fluo-4 calcium fluorescence, agonist mode; stronger effect = higher value;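 active = calcium response B-score plate-corrected fluorescence ratio at least 3 library SD, with starting fluorescence B-score inside 5 SD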
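Material – MrgX1-expressing HEK293 cells · Input – 15,000 cells seeded per well · Dosing – compound as first of three additions · Times – overnight seeding, then 1 h dark dye loading · Measured by – kinetic Fluo-4 NW fluorescence of intracellular calcium · Read-out – B-scored fluorescence response ratio · Benchmarks – positive and negative control wells on each plate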
MrgX1 PAM – positive allosteric modulators of MrgX1, primary screen, HEK293 cells, Fluo-4 calcium flux; hit rate 0.63% among 310,000; Mas-related G-protein coupled receptor member X1 (Homo sapiens), Q96LB2; B-score at 10 µM; AID 588675, 2011; FDSS; stronger effect = higher value;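 active = plate-corrected calcium response at least 3 library SD above typical, normal starting fluorescence, not activating the receptor alone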;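 note: compound read alongside a low EC10 to EC30 dose of BAM8-22 agonist; peak minus trough fluorescence over baseline measured at the second addition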
MrgX1 antag – antagonists of human MrgX1 receptor, primary screen, HEK293 cells, Fluo-4 calcium flux; BAM8-22 antagonism; stronger effect = lower value; B-score at 10 µM; hit rate 1.3% among 310,000; AID 588676, 2011;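 active = calcium-response B-score plate-corrected more than 3 library SD below zero, starting fluorescence within 5 deviations, no agonist response on first addition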;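 note: peak minus trough fluorescence over baseline after final BAM8-22 challenge near maximal dose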
Active calls of the source: *; ! = a repeat was not active.

`Cc1[nH]c(=O)[nH]c(=O)c1S(=O)(=O)NCCc1ccc(S(N)(=O)=O)cc1` gave RGS4 block inactive, Kir21 inh -0.02, RGS4 act inactive, MrgX1 agonist inactive, MrgX1 PAM inactive and MrgX1 antag inactive.
`Cc1ccc(NC(=O)CN(C)C(=O)c2ccc(NC(=O)CC3SC(N4CCCC4)=NC3=O)cc2)cc1` (centres undefined) gave RGS4 block inactive, Kir21 inh -0.45, RGS4 act inactive, MrgX1 agonist inactive, MrgX1 PAM inactive and MrgX1 antag -9.62*.
COc1ccc2[nH]c(C(=O)Nc3cccc(C)n3)cc2c1 was read as RGS4 block inactive, Kir21 inh -0.66, RGS4 act inactive, MrgX1 agonist inactive, MrgX1 PAM inactive and MrgX1 antag inactive.
`CCCC(=O)NC(Nc1ccccc1F)C(Cl)(Cl)Cl` (centres undefined) gave RGS4 block inactive, Kir21 inh -8.12*, RGS4 act inactive, MrgX1 agonist inactive, MrgX1 PAM inactive and MrgX1 antag inactive.
`O=C(NCCc1ccc(F)cc1)Nc1ccc([N+](=O)[O-])cc1` gave RGS4 block inactive, Kir21 inh 1.58, RGS4 act inactive, MrgX1 agonist inactive, MrgX1 PAM inactive and MrgX1 antag inactive.
Screening Cc1c(Cl)cccc1NC(=S)NNc1ncc(C(F)(F)F)cc1Cl returned RGS4 block inactive, Kir21 inh -1.04, RGS4 act inactive, MrgX1 agonist inactive, MrgX1 PAM inactive and MrgX1 antag inactive.
For Cc1cc(C)nc(NC(=S)Nc2ccccc2)n1 the results were RGS4 block inactive, Kir21 inh -1.97, RGS4 act inactive, MrgX1 agonist inactive, MrgX1 PAM inactive and MrgX1 antag inactive.
For CCC(=O)c1ccc(OCC(O)CN(CCc2ccccc2)Cc2ccccc2)cc1 (centres undefined) the results were RGS4 block inactive, Kir21 inh -1.79, RGS4 act -8.35*, MrgX1 agonist inactive, MrgX1 PAM inactive and MrgX1 antag inactive.
Screening O=Cc1nc(-c2ccc(Cl)cc2)n2ccccc12 returned RGS4 block inactive, Kir21 inh 1.59, RGS4 act inactive, MrgX1 agonist inactive, MrgX1 PAM inactive and MrgX1 antag inactive.
`O=C(/C=C/c1ccccc1)NC(=S)Nc1ccc2c3c(cccc13)CC2` gave RGS4 block inactive, Kir21 inh 2.48, RGS4 act inactive, MrgX1 agonist inactive, MrgX1 PAM inactive and MrgX1 antag -14.3*.
For COC(=O)C(Cc1ccccc1)NC(=O)C(CC(C)C)NC(=O)OC(C)(C)C (centres undefined) the results were RGS4 block inactive, Kir21 inh 1.08, RGS4 act inactive, MrgX1 agonist inactive, MrgX1 PAM inactive and MrgX1 antag inactive.
Screening CC1=NN(c2ccc(Br)cc2)C(=O)/C1=C/c1ccc(-c2ccccc2C(=O)O)o1 returned RGS4 block inactive, Kir21 inh 0.08, RGS4 act inactive, MrgX1 agonist inactive, MrgX1 PAM 9.3* and MrgX1 antag inactive.
Screening Cc1noc(C)c1CSc1nnc2scc(-c3ccccc3)n12 returned RGS4 block inactive, Kir21 inh -5.22*, RGS4 act inactive, MrgX1 agonist inactive, MrgX1 PAM inactive and MrgX1 antag inactive.
`COc1ccc(Cl)cc1C(=O)CSc1nc(N)cc(N)n1` gave RGS4 block inactive, Kir21 inh -4.72*, RGS4 act inactive, MrgX1 agonist inactive, MrgX1 PAM inactive and MrgX1 antag inactive.
Screening CCOC(=O)C1CCCN(C(=O)C(C)(C)Oc2ccc(Cl)cc2)C1 (centres undefined) returned RGS4 block inactive, Kir21 inh -5.04*, RGS4 act inactive, MrgX1 agonist inactive, MrgX1 PAM inactive and MrgX1 antag inactive.
`COC(=O)c1ccc2c(c1)C(C)(C)C(/C=C/c1ccccc1O)=[N+]2C` gave RGS4 block inactive, Kir21 inh -11.3, RGS4 act -7.25*, MrgX1 agonist inactive, MrgX1 PAM inactive and MrgX1 antag inactive.
Screening CC(C)(C)NC(=O)[C@@H]1C[C@@H]2CCCC[C@@H]2CN1C[C@@H](O)[C@H](Cc1ccccc1)NC(=O)[C@H](CC(N)=O)NC(=O)c1ccc2ccccc2n1 returned RGS4 block inactive, Kir21 inh 0.22, RGS4 act inactive, MrgX1 agonist inactive, MrgX1 PAM inactive and MrgX1 antag -5.98*!.
For CCN(CC)S(=O)(=O)c1cccc(NC(=O)C(=O)c2c(-c3ccccc3)cc3ccccn23)c1 the results were RGS4 block inactive, Kir21 inh 0.48, RGS4 act inactive, MrgX1 agonist inactive, MrgX1 PAM inactive and MrgX1 antag inactive.
For COc1ccc(C(=O)OCCc2sc[n+](CC(=O)c3ccccc3)c2C)cc1 the results were RGS4 block inactive, Kir21 inh -0.04, RGS4 act -10.8*, MrgX1 agonist inactive, MrgX1 PAM inactive and MrgX1 antag inactive.
For O=C(CCn1c(=O)c2ccccc2n(Cc2cccnc2)c1=O)NCc1ccc2c(c1)OCO2 the results were RGS4 block inactive, Kir21 inh -0.03, RGS4 act inactive, MrgX1 agonist inactive, MrgX1 PAM inactive and MrgX1 antag inactive.
Cc1ccc(/C=C/C(=O)Nc2cccnc2)o1 was read as RGS4 block inactive, Kir21 inh -1.79, RGS4 act inactive, MrgX1 agonist inactive, MrgX1 PAM inactive and MrgX1 antag -7.12*.
For COC(=O)c1cccc(Cn2c(Cl)c(/C=N/Nc3ccccc3C)sc2=O)c1 the results were RGS4 block inactive, Kir21 inh 0.69, RGS4 act inactive, MrgX1 agonist inactive, MrgX1 PAM inactive and MrgX1 antag -8.09*.
O=C(CC(SCc1ccco1)c1ccc(O)cc1)c1cccs1 (centres undefined) was read as RGS4 block inactive, Kir21 inh -4.75*, RGS4 act inactive, MrgX1 agonist inactive, MrgX1 PAM inactive and MrgX1 antag inactive.
`CCOc1cc(CNCCc2ccc(S(N)(=O)=O)cc2)ccc1OCc1ccc(Cl)cc1` gave RGS4 block inactive, Kir21 inh 0.01, RGS4 act inactive, MrgX1 agonist inactive, MrgX1 PAM inactive and MrgX1 antag inactive.
`Cc1cc(C)c(OCC(=O)Nc2ccc(NC(=O)c3ccco3)cc2)c([N+](=O)[O-])c1` gave MrgX1 agonist inactive, MrgX1 PAM inactive and MrgX1 antag inactive.
Screening CN(C)c1ccc(/C=C/C(=O)c2cc(Cl)ccc2O)cc1 returned RGS4 block inactive, Kir21 inh 0.21, RGS4 act inactive, MrgX1 agonist inactive, MrgX1 PAM inactive and MrgX1 antag -6.84*.

Compound activity deposited in PubChem BioAssay by Johns Hopkins Ion Channel Center.
